Tests used:
MS2 coat protein [1] = assay: apparent Kd, MS2 coat protein; higher = weaker binding; RNA-MaP array
In short: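 On an Illumina sequencing chip, sequenced DNA templates served for transcription of the designed RNAs, which were then bound at room temperature by fluorescently labeled MS2 coat protein at 1.5 nM to 3 μM, with or without input ligand. Apparent Kd is the median of the fits to each cluster's binding curve. Only designs measured on at least 10 clusters were kept.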

MS2 coat protein [2] = assay: apparent Kd, MS2 coat protein; higher = weaker binding; RNA-MaP array; FMN 200 µM where present
In short: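 Stalled E. coli RNA polymerase produced the designs on Illumina sequencing-chip clusters. SNAP-549-labelled MS2 coat protein was added from 0.7 or 1.5 nM, doubling to 3 µM, without and then with constant ligand, in 100 mM Tris-HCl pH 7.5, 80 mM KCl, 4 mM MgCl2, BSA, DTT, yeast tRNA and Tween-20. The apparent Kd is the median of filtered per-cluster fits of green signal normalised to red-channel RNA signal and control-cluster median Fmax.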

[3] = designed as: ON switch for flavin mononucleotide, no ligand
[4] = ligand present: flavin mononucleotide, designed as: ON switch for flavin mononucleotide
[5] = designed as: OFF switch for flavin mononucleotide, no ligand
[6] = ligand present: flavin mononucleotide, designed as: OFF switch for flavin mononucleotide

Sequence | apparent Kd (MS2 coat protein [1]; [5]) | apparent Kd (MS2 coat protein [1]; [6]) | apparent Kd (MS2 coat protein [2]; [6]) | other results
AACUGUAAUACAAGAACAUGAGGAUCACCCAUGUGUCGCGCAGAGGAUAUACUGGUUCGCUGUCCGUAGAAGGCUGAGCACAUG | – | – | – | apparent Kd (MS2 coat protein [1]; [3]): 33.9 nM; apparent Kd (MS2 coat protein [1]; [4]): 23.9 nM
CAAAAUGCGGCGGCCGCCACUCAGCUCCGUGUGGUUGGUCAUCUUAACAUGAGGAUCACCCAUGUGAGGACCGGGCCAGCGAGUG | – | – | – | apparent Kd (MS2 coat protein [1]; designed as: OFF switch for tryptophan, no ligand): 13.5 nM; apparent Kd (MS2 coat protein [1]; ligand present: tryptophan, designed as: OFF switch for tryptophan): 13.9 nM
UACAUGAGGAUCACCCAUGUUUAUUGGUAGAACGGAUAAUGGGAGGAUAUGAACCGAUCAGAUCAUCAGAAGGCCCUUAAUGGG | – | – | – | apparent Kd (MS2 coat protein [1]; [3]): 29 nM; apparent Kd (MS2 coat protein [1]; [4]): 20 nM
UCAUGAAAGUCAGGAUAUGGCCACAUGAGGAUCACCCAUGUUUGCUUUAUCGAGCGAAACUGAGACCAGAAGGGACGGACAUUC | – | – | – | apparent Kd (MS2 coat protein [1]; [3]): 20.8 nM; apparent Kd (MS2 coat protein [1]; [4]): 11.1 nM
UCGACAUCAGGAUAUACGAUGGAGUAGUUACGAGUAUCACGACAUGAGGAUCACCCAUGUAGAAGGGAUCGUCC | 21.4 nM | 17.7 nM | – | –
GCCAAAAUACCCGAUACCAGUAUUAAUAGCACAACCUCACACAUGAGGAUCACCCAUGUAUACCCUUGGCAGCGGCCUAACAUAA | – | – | – | apparent Kd (MS2 coat protein [1]; designed as: OFF switch for theophylline, no ligand): 36.9 nM; apparent Kd (MS2 coat protein [1]; ligand present: theophylline, designed as: OFF switch for theophylline): 102 nM
UAGUAACAUGAGGAUCACCCAUGUGAGGAUAUCUGGCUAGGCUAAAGCAGAGAAACCAAGAGAAGGCACGGGAU | 19.4 nM | 20.8 nM | – | –
UACAUUAUAGAGAAGGAUUACUCACACAUGAGGAUCACCCAUGUGUCCAUCAUGGCUGUAGGUUAAUAGGAUAUCUUAGAAGUG | 64.1 nM | 155 nM | – | –
AGAUUCUCUGAAGGAUAUCGCGUUUAUUUCGAGCGAGAAGGUCAAUUAUGGGAGAUGCACAUGAGGAUCACCCAUGUUCGAAAA | 339 nM | 119 nM | – | –
GUAAAACUGUAAGGAUAUGAUGAACUUUAACCCUCAGAAGGAACACCACAUGAGGAUCACCCAUGUUAGGAAAGCAACUUGUUG | – | – | – | apparent Kd (MS2 coat protein [1]; [3]): 14.1 nM; apparent Kd (MS2 coat protein [1]; [4]): 13.8 nM
UUUACACACUCAGGAUAUGAAUUCAAUUUAUCGGGCCGCUAACAUGAGGAUCACCCAUGUAACAUUCAGAAGGGAGAAGAGCCA | 17.5 nM | 13.7 nM | – | –
UAACAUGAGGAUCACCCAUGUAACCAUCUCCAAGUCGGUAGGCAGGAUAUGUACAUAAUGGAAGAACAGAAGGGCCGGUCCGAG | – | – | – | apparent Kd (MS2 coat protein [1]; [3]): 31.1 nM; apparent Kd (MS2 coat protein [1]; [4]): 9.9 nM
CGGUGACAUGAGGAUCACCCAUGUAAGGAUAUACCGGUUGAAGAUAAUAGCGACGGCGGAAGAAGGUACCUACA | 32 nM | 25.9 nM | – | –
AGGAGGCAUAAGAAGGGUACAUGUAUUGGGUGUACAGGAUAUUACAGGUGCCGCACAUGAGGAUCACCCAUGUUAUCAUUGUGC | 39 nM | 34 nM | – | –
AGAUCCUAAGUAAGGAUAUACCUCGCACACAAGUCGUAGAAGGUACAUGAGGAUCACCCAUGUAGGAAAGUACU | 12.4 nM | 15.3 nM | – | –
CAUACAUAACAUGAGGAUCACCCAUGUGACUCACUCUGAAAGCAGGAUAUAUUCGGUAAGCUACGAUAGAAGGGCUAUGCGUAA | 42.2 nM | 31.3 nM | – | –
AAAAAACAUGAGGAUCACCCAUGUCAGGAUAUCCGAAAAAAAAAAAAAAAAAAAAAAAGGAGAAGGGACAAAAA | – | – | 83.8 nM | apparent Kd (MS2 coat protein [2]; [5]): 100 nM
ACCUCACAUGAGGAUCACCCAUGUUAGGAUAUUAAAUAGCGCGCAAAACAGCCCUGUAUGAGAAGGAGCUGGGA | – | – | 14.8 nM | apparent Kd (MS2 coat protein [2]; [5]): 13.6 nM
GUGGUACAUGAGGAUCACCCAUGUUAGGAUAUCGCGUGAGGUUUUACUUCCGCGCGCGCGAGAAGGGACGUCUU | – | – | 22.8 nM | apparent Kd (MS2 coat protein [2]; [5]): 26.8 nM
GGUCCUUCUGUUAGGAUAUGCUAUGGGCUUCCGCAGUAGAAGGAACAUGAGGAUCACCCAUGUCCGAUGCCGUA | – | – | 121 nM | –
AAGAAGUCAGGAUAUGCAUGGCGGGACUUGCGUCGUGGCGUGCAGAAGGGACAUGAGGAUCACCCAUGUAAAGU | – | – | 45.4 nM | apparent Kd (MS2 coat protein [2]; [5]): 49 nM
CAAGUACCAGAGGAUAUGGCGGUGCACUCCGUGCCAGAAGGUUGGACAUGAGGAUCACCCAUGUGCGAUUAGCU | – | – | 27.1 nM | apparent Kd (MS2 coat protein [2]; [5]): 26 nM
GCCUCAUAGUAGAAGGGACUAUUACAGUAAUUUUUUUAGAUUAAAUAACAUGAGGAUCACCCAUGUCAGGAUAUACUAAGAGGC | – | – | 37.1 nM | apparent Kd (MS2 coat protein [2]; [5]): 26.4 nM
GAGCGAAAGCUCAAUGUCGAUAGCAGAAGGACAUCCUUAAACAUGAAAACAUGAGGAUCACCCAUGUAGGAUAUGCUAUCGACU | – | – | 9.1 nM | apparent Kd (MS2 coat protein [2]; [5]): 7.31 nM
AGGAUAAGAAGAACUAUCCAUUGUACAGAAGGCCAACAUGAGGAUCACCCAUGUAAGAAAAGGAUGGAGGAUAUGUAUAGGGCC | – | – | – | apparent Kd (MS2 coat protein [2]; [3]): 37.3 nM; apparent Kd (MS2 coat protein [2]; [4]): 19.8 nM
UGUUUUGUACAUGAGGAUCACCCAUGUUAAUAUGUGGUAGUCAGAAGGCAUUGUUUGAGAUAUUAUGAGGAUAUGAUUAGUCUG | – | – | – | apparent Kd (MS2 coat protein [2]; [4]): 43.9 nM
AGAAAUUAGUGAGGAUAUGCAUAAUGUGUAGCUGCAGAAGGCACGGACCACAAGACAUGAGGAUCACCCAUGUGGUAUAUAGAU | – | – | 29.3 nM | apparent Kd (MS2 coat protein [2]; [5]): 25.9 nM
